The text below walks through data of PubChem BioAssay AID623889 (Vanderbilt Specialized Chemistry Center, 2012).

“And” between values parts separate entries of the source, which are not always exact repeats. Equal entries are not always repeated.

The target of this experiment is Metabotropic glutamate receptor 4 (Rattus norvegicus) (UniProt P31423). Kind of experiment: glutamate potency shift at mGlu4 – rat, HEK/GIRK cells, thallium flux, mGlu4 lead optimization, SAR follow-up (AID 623889). Conditions: at 30 µM, stronger effect = higher value; for glutamate max response: glutamate fold shift, measured here: glutamate maximal response with compound. Put shortly: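 incubation = compound pre-incubation about 2.5 min before glutamate addition | assay system = HEK cells stably co-expressing GIRK channel, M4 receptor and rat mGlu4 | technique = FluoZin-2 fluorescence thallium flux | dosing = one compound dose, 30 µM final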
Chain of Metabotropic glutamate receptor 4 (Rattus norvegicus) (P31423 whole entry, looked up): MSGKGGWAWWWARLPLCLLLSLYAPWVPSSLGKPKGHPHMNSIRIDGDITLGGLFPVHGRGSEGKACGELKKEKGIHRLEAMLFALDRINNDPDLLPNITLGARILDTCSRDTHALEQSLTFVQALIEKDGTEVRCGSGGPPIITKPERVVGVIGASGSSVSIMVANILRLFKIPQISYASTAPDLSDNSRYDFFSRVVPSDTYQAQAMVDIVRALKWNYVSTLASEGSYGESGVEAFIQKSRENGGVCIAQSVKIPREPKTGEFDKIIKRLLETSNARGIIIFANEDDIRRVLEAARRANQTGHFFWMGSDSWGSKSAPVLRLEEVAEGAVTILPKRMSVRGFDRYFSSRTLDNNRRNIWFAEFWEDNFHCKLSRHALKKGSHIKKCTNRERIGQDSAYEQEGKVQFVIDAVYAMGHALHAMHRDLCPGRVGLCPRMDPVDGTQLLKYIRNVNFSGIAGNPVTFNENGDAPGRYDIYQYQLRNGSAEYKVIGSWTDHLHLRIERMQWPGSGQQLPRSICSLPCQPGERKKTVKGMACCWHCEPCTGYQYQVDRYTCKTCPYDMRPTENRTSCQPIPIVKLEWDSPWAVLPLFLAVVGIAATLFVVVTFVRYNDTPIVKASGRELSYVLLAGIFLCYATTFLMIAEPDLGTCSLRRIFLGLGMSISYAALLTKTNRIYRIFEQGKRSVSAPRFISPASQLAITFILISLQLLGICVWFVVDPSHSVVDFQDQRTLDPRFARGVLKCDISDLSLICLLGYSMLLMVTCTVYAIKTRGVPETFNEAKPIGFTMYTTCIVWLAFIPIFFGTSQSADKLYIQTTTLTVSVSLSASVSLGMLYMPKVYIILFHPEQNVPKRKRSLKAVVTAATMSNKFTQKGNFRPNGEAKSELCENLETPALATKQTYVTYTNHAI

With `O=C(Nc1cccc(Cl)c1)c1ccccn1`, the fold shift was 30.2 and the glutamate max response worked out at 88.8%.

Turning to `CC(C)N(C(=O)c1ccccn1)c1cccc(Cl)c1`, the fold shift is 3.16 and the glutamate max response was 108%.

For `Clc1cccc(Nc2ncnc3cccnc23)c1`, the fold shift is 4.02 and the glutamate max response was 87.2%.

As for `O=C(Nc1ccc2cn[nH]c2c1)c1ccccn1`, the fold shift is 11.9 and the glutamate max response turned out to be 103%.

`COc1cc(Nc2noc3cccnc23)ccc1Cl`: the fold shift was 6.67 and the glutamate max response amounted to 84.3%.

Regarding `Clc1ccc2nc(-c3ccccn3)[nH]c2c1`, the fold shift was 15.3 and the glutamate max response is 87.2%.

Consider `FC(F)Oc1cccc(Nc2noc3cccnc23)c1`, for which the fold shift was 21.7 and 16.3; the glutamate max response was 98.4% and 99.7%.

In the case of `Clc1cccc(Nc2noc3cccnc23)c1`, the fold shift is 31.1 and 22.7 and 17.8; the glutamate max response was 90.3% and 98.5% and 99.1%.

As to `Fc1cccc(Nc2noc3cccnc23)c1`, the fold shift is 8.9 and the glutamate max response was found to be 93.6%.

Regarding `COc1cc2nc(-c3ccccn3)[nH]c2cc1Cl`, the fold shift was 3.21 and the glutamate max response was 90.9%.

In the case of `O=C(Nc1ccc2c(c1)C(=O)NC2=O)c1ccccn1`, the fold shift is 2.52 and the glutamate max response amounted to 105%.
